Source: publication PMC3575599 (Cell reports, 2013)
“Also recorded” adds a separate entry of the source.

Tests used:
[1] = tested on: mefs; experiment: Proliferation of mefs with dox-inducible Chd5 or PHD-mutants; format: cell-based, mouse; details: for effect on mef proliferation: dox-induced (0.2 μg/ml dox) vs untreated
Procedure, shortened: (§1)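 Mouse Chd5 (wild-type or PHD point mutants) is introduced by retrovirus in a dox-inducible vector, with SK-N-AS cells stably expressing rtTA. Mefs are seeded at 5 × 10^4 cells per 6 cm dish and SK-N-AS at 2.5 × 10^4 cells. Cells grow in DMEM with 100 μg/ml hygromycin B and 0.5 μg/ml puromycin, ±0.2 μg/ml dox. Cells are counted over days in triplicate (Coulter counter or crystal violet); mean ± S.D., two-tailed t-test.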

[2] = tested on: Chd5 target gene expression; experiment: qRT-PCR of Chd5 target genes in mefs; format: cell-based, mouse; details: qRT-PCR normalized with actin, with (+) vs without (−) dox
[3] = tested on: H3K4me0 peptide; experiment: Peptide pull-down with recombinant wild-type and mutant PHDs or individual PHDs; format: binding; details: biotinylated histone peptides; recombinant PHDs of Chd5
[4] = tested on: chromatin; experiment: Chromatin fractions from cells expressing Flag-tagged Chd5; format: cell-based
[5] = tested on: SK-N-AS cells; experiment: Tumor growth of SK-N-AS cells injected subcutaneously into athymic nude mice; format: in vivo, human; details: SK-N-AS cells s.c., dox-diet
Procedure, shortened: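 SK-N-AS cells carry rtTA plus dox-inducible vector, wild-type or PHD-mutant Chd5. 1.6 × 10^6 cells mixed with Matrigel are injected s.c. into irradiated athymic nude mice. One cohort gets normal diet; the other gets dox diet from two days before injection onward. A blinded observer measures tumours. Read-outs are fold increase in tumour volume over 17 days (mean ± S.E.M.) and percentage change, dox-treated versus untreated.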

[6] = tested on: SK-N-AS cells; experiment: Proliferation of SK-N-AS cells with dox-inducible Chd5 or PHD-mutants; format: cell-based, human; details: for reduction of SK-N-AS proliferation: dox-induced; for effect on SK-N-AS proliferation: dox-induced (0.2 μg/ml dox) vs untreated
Procedure, shortened: as §1

[7] = tested on: SK-N-AS cells; experiment: Differentiation of SK-N-AS cells; format: cell-based, human; details: for cell morphology / differentiation: SK-N-AS, dox-inducible expression; for MAP2 expression: immunofluorescence, neuronal marker MAP2
[8] = tested on: H3 peptide; format: binding; details: nuclear extracts from mefs; anti-Flag immunoblot
[9] = tested on: unmodified H3; format: binding; details: purified Chd5-PHDs or nuclear lysates expressing Flag-tagged Chd5; unmodified H3 peptides
[10] = tested on: recombinant tandem PHDs of Chd5; experiment: Biotinylated histone peptide pull-down with recombinant Chd5 PHDs; format: binding, mouse; details: biotinylated histone peptides; in vitro pull-down

| Compound | effect on mef proliferation [1] | effect on Chd5 target gene expression in mefs [2] | binding to H3K4me0 peptide (pull-down) [3] | cell morphology / differentiation [7] | further results |
| --- | --- | --- | --- | --- | --- |
| W384A: H3-binding-competent Chd5-PHD mutant | inhibited proliferation to an extent comparable to that of wild-type Chd5; also recorded: inhibit proliferation | inhibit expression of several Chd5-bound genes | – | – | – |
| PHD2: individual PHD of Chd5, PHD2 (408–465) (GGCEEEEDDHMEFCRVCKDGGELLCCDACPSSYHLHCLNPPLPEIPNGEWLCPRCTCP; PHD2; UniProt A2A8L1 408-465, looked up, fragment) | – | – | same binding preference for H3K4me0; also recorded: highest affinity | – | – |
| PHD1: individual PHD of Chd5, PHD1 (345–403) (QDYCEVCQQGGEIILCDTCPRAYHLVCLDPELEKAPEGKWSCPHCEKEGIQWEPKDDDE; PHD1; UniProt A2A8L1 345-403, looked up, fragment) | – | – | same binding preference for H3K4me0 | – | – |
| wild-type Chd5: full-length mouse Chd5 (chromodomain helicase DNA-binding protein 5) | inhibited proliferation; also recorded: inhibits cellular proliferation | repress target gene expression | – | flat epithelial-like morphology; also recorded: differentiated cellular morphology | inhibition of proliferation in mefs ([1]; dox-induced, see Figure 3A): 54%; association with chromatin [4]: associated with chromatin; effect on tumor growth [5]: reduces tumorigenesis in vivo much more efficiently; effect on Chd5 target gene expression in mefs ([2]; listed as Chd5): inhibits expression of the oncogenic PcG protein Bmi1; reduction of SK-N-AS proliferation [6]: about 17%; effect on SK-N-AS proliferation [6]: inhibited proliferation; also recorded: inhibits cellular proliferation; MAP2 expression [7]: increased expression; also recorded: increase in MAP2 expression; pull-down by H3 peptide of Flag-tagged Chd5 [8]: are pulled down by H3 peptide |
| G355A: Chd5 mutant compromised for H3 binding | defective in their ability to inhibit proliferation | not able to inhibit expression of Chd5-bound loci | – | – | – |
| D346A: Chd5-PHD1 single amino acid mutant; H3-binding-competent | inhibited proliferation to an extent comparable to that of wild-type Chd5; also recorded: inhibit proliferation | repress target gene expression; also recorded: inhibit expression of several Chd5-bound genes | binds the H3K4me0 peptide | intermediate differentiation phenotype | effect on mef proliferation ([1]; listed as Chd5-PHD1-D346A): inhibits cellular proliferation; reduction of SK-N-AS proliferation [6]: about 17%; effect on SK-N-AS proliferation [6]: inhibited proliferation; effect on SK-N-AS proliferation ([6]; listed as Chd5-PHD1-D346A): inhibits cellular proliferation; relative efficiency of H3 binding [9]: bind H3 more efficiently than PHD1-D361A, PHD2-D434A, and PHD2-D415A; cell morphology / differentiation ([7]; listed as Chd5-D346A): partially-differentiated morphology; pull-down by H3 peptide of Flag-tagged Chd5 [8]: are pulled down by H3 peptide |
| unmodified H3 (1–21) peptide: biotinylated histone H3 (1–21) peptide | – | – | – | – | binding to recombinant tandem PHDs of Chd5 (pull-down) [10]: bind |
| D361A: Chd5-PHD1 single amino acid mutant compromised for H3 binding | defective in their ability to inhibit proliferation | fail to do so; also recorded: not able to inhibit expression of Chd5-bound loci | compromised binding | classic stem-like neuroblastoma morphology with proliferative foci | effect on mef proliferation ([1]; listed as Chd5-PHD1-D361A): fail to do so; effect on tumor growth [5]: failed to reduce tumor growth; effect on SK-N-AS proliferation [6]: no such effects are observed; MAP2 expression [7]: lower expression |
| D434A: Chd5-PHD2 single amino acid mutant compromised for H3 binding | defective in their ability to inhibit proliferation | fail to do so; also recorded: not able to inhibit expression of Chd5-bound loci | compromised binding | classic stem-like neuroblastoma morphology with proliferative foci | effect on mef proliferation ([1]; listed as Chd5-PHD2-D434A): fail to do so; effect on tumor growth [5]: failed to reduce tumor growth; MAP2 expression [7]: lower expression |
| D415A: Chd5 mutant compromised for H3 binding | defective in their ability to inhibit proliferation | – | – | – | – |
| C432W: Chd5 mutant compromised for H3 binding | defective in their ability to inhibit proliferation | not able to inhibit expression of Chd5-bound loci | – | – | – |
| D346A/D434A: Chd5 double mutant, PHD1-D346A and PHD2-D434A | fail to do so | fail to do so | – | – | – |
| C[C@H]1c2cccc(O)c2C(=O)C2=C(O)[C@]3(O)C(=O)C(C(N)=O)=C(O)[C@@H](N(C)C)[C@@H]3[C@@H](O)[C@@H]21 [doxycycline, reference compound] | no significant effect | – | – | – | – |
